Data taken from ChEMBL document CHEMBL4428122, “Design, synthesis, and biological characterization of novel PEG-linked dimeric modulators for CXCR4” (Bioorg Med Chem, 2016).
Calls of active or inactive are those of the source. The rule behind the calls is not given here. Non-standard residues stand in square brackets, D forms with d. Residues, ends and D or L forms follow the SMILES beside them.

Experiments:
[1] = biological target: T1, C-X-C chemokine receptor type 4 (Homo sapiens, UniProt P61073); experiment: Agonist activity at CXCR4 in human SupT1 cells assessed as increase Ca2+ influx at 2 uM by fura-2/AM dye-based fluorescence analysis; assay type: functional, cell-based
T1 sequence (P61073 whole entry): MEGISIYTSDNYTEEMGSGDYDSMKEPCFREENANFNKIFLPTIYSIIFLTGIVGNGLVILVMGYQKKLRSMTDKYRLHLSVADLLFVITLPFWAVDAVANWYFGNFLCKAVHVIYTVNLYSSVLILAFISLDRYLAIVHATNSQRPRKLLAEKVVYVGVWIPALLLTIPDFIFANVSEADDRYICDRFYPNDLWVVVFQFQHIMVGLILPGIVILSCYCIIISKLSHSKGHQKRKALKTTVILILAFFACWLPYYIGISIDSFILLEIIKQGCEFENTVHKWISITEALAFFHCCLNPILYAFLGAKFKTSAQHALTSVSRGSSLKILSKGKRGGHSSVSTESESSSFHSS
Outline: (§1)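 They were loaded at 10^7 cells/mL with 2 μM fura-2/AM and 5 μM probenecid for 30 min, then resuspended at 2 × 10^6 cells/mL. After a 2 min baseline, peptide was added. Ex 340/380 nm, em 510 nm.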

[2] = biological target: T1, C-X-C chemokine receptor type 4; experiment: Antagonist activity at CXCR4 in human SupT1 cells assessed as inhibition of CXCL12-induced cell migration at 100 nM preincubated for 2 hrs followed by CXCL12 addition measured after 3 hrs by Cell titer-Blue reagent-based transwell assay
Outline: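 SUP-T1 cells were washed in RPMI1640 with 0.5% BSA, and 1 × 10^6 cells were incubated with peptide for 2 h. Cells were then seeded in upper transwell chambers (5 μm pores) over a lower chamber with 10 nM SDF-1α, or buffer alone for background. Migration ran 3 h at 37°C. Migrated cells were expressed as % of seeded cells. At least three independent experiments, mean ± S.E.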

[3] = tested on: SUP-T1; experiment: Cytotoxicity against human SupT1 cells at 100 nM; assay type: cell-based; conditions: sup-t1, 0.1 µM
[4] = biological target: T1, C-X-C chemokine receptor type 4; experiment: Agonist activity at CXCR4 in human SupT1 cells assessed as increase in Ca2+ influx by fura-2/AM dye-based fluorescence analysis; assay type: functional, cell-based; outline: as §1
[5] = biological target: T1, C-X-C chemokine receptor type 4; experiment: Antagonist activity at CXCR4 in human SupT1 cells assessed as inhibition of CXCL12-induced Ca2+ influx preincubated for 2 to 3 mins prior CXCL12-stimulation by fura-2/AM dye-based fluorescence analysis; assay type: functional, cell-based
Outline: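 Fura-2/AM-loaded SUP-T1 cells (2 μM dye, 5 μM probenecid, 30 min; 2 × 10^6 cells/mL in Hepes pH 7.4 saline with Ca2+/Mg2+, glucose, 0.025% BSA) were pre-incubated with peptide for 2–3 min, then stimulated with SDF-1α. Fluorescence was read at ex 340/380 nm, em 510 nm.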

[6] = biological target: T1, C-X-C chemokine receptor type 4; experiment: Binding affinity to CXCR4 (unknown origin) expressed in CHO cells measured after 40 mins by 12G5 antibody competition assay; assay type: cell-based

inhibition [2] | antagonist activity (qualitative) [5] | Compound | Activity [3] | other results
67% |  | CC(C)C[C@@H](N)C(=O)NCC(=O)N[C@H](C)C(=O)N[C@H](CO)C(=O)N[C@H](Cc1c[nH]c2ccccc12)C(=O)N[C@H](Cc1cnc[nH]1)C(=O)N[C@H](CCCNC(=N)N)C(=O)N1CCC[C@@H]1C(=O)N[C@H](CC(=O)O)C(=O)N[C@H](CCCCN)C(=O)NCCOCCOCCOCCC(=O)NCCCC[C@H](NC(=O)CCOCCOCCOCCNC(=O)[C@@H](CCCCN)NC(=O)[C@@H](CC(=O)O)NC(=O)[C@H]1CCCN1C(=O)[C@@H](CCCNC(=N)N)NC(=O)[C@@H](Cc1cnc[nH]1)NC(=O)[C@@H](Cc1c[nH]c2ccccc12)NC(=O)[C@@H](CO)NC(=O)[C@@H](C)NC(=O)CNC(=O)[C@H](N)CC(C)C)C(N)=O | Non-Toxic | 
 | Active | CC(C)C[C@@H](N)C(=O)NCC(=O)N[C@H](C)C(=O)N[C@H](CO)C(=O)N[C@H](Cc1c[nH]c2ccccc12)C(=O)N[C@H](Cc1cnc[nH]1)C(=O)N[C@H](CCCNC(=N)N)C(=O)N1CCC[C@@H]1C(=O)N[C@H](CC(=O)O)C(=O)N[C@H](CCCCN)C(=O)NCCOCCOCCOCCOCCOCCC(=O)NCCCC[C@H](NC(=O)CCOCCOCCOCCOCCOCCNC(=O)[C@@H](CCCCN)NC(=O)[C@@H](CC(=O)O)NC(=O)[C@H]1CCCN1C(=O)[C@@H](CCCNC(=N)N)NC(=O)[C@@H](Cc1cnc[nH]1)NC(=O)[C@@H](Cc1c[nH]c2ccccc12)NC(=O)[C@@H](CO)NC(=O)[C@@H](C)NC(=O)CNC(=O)[C@H](N)CC(C)C)C(N)=O | Non-Toxic | 

Continued, compound first:

Compound | inhibition [2] | antagonist activity (qualitative) [5] | Activity [3] | other results
CC(C)C[C@@H](N)C(=O)NCC(=O)N[C@H](C)C(=O)N[C@H](CO)C(=O)N[C@H](Cc1c[nH]c2ccccc12)C(=O)N[C@H](Cc1cnc[nH]1)C(=O)N[C@H](CCCNC(=N)N)C(=O)N1CCC[C@@H]1C(=O)N[C@H](CC(=O)O)C(=O)N[C@H](CCCCN)C(=O)NCCOCCOCCOCCC(=O)N[C@@H](CCCCNC(=O)CCOCCOCCOCCNC(=O)[C@H](CCCNC(=N)N)NC(=O)[C@H](Cc1ccc(O)cc1)NC(=O)[C@H](CO)NC(=O)[C@H](CC(C)C)NC(=O)[C@H](CO)NC(=O)[C@@H](NC(=O)[C@@H]1CCCN1C(=O)[C@@H](N)CCCCN)C(C)C)C(N)=O |  |  |  | Activity [1]: Active
CC(C)C[C@@H](N)C(=O)NCC(=O)N[C@H](C)C(=O)N[C@H](CO)C(=O)N[C@H](Cc1c[nH]c2ccccc12)C(=O)N[C@H](Cc1cnc[nH]1)C(=O)N[C@H](CCCNC(=N)N)C(=O)N1CCC[C@@H]1C(=O)N[C@H](CC(=O)O)C(=O)N[C@H](CCCCN)C(=O)NCCOCCOCCOCCOCCOCCC(=O)N[C@@H](CCCCNC(=O)CCOCCOCCOCCOCCOCCNC(=O)[C@H](CCCNC(=N)N)NC(=O)[C@H](Cc1ccc(O)cc1)NC(=O)[C@H](CO)NC(=O)[C@H](CC(C)C)NC(=O)[C@H](CO)NC(=O)[C@@H](NC(=O)[C@@H]1CCCN1C(=O)[C@@H](N)CCCCN)C(C)C)C(N)=O |  |  |  | Activity [4]: inactive
CC(C)C[C@@H](N)C(=O)NCC(=O)N[C@H](C)C(=O)N[C@H](CO)C(=O)N[C@H](Cc1c[nH]c2ccccc12)C(=O)N[C@H](Cc1cnc[nH]1)C(=O)N[C@H](CCCNC(=N)N)C(=O)N1CCC[C@@H]1C(=O)N[C@H](CC(=O)O)C(=O)N[C@H](CCCCN)C(=O)N[C@H](CCCCNC(=O)[C@H](CCCNC(=N)N)NC(=O)[C@H](Cc1ccc(O)cc1)NC(=O)[C@H](CO)NC(=O)[C@H](CC(C)C)NC(=O)[C@H](CO)NC(=O)[C@@H](NC(=O)[C@@H]1CCCN1C(=O)[C@@H](N)CCCCN)C(C)C)C(N)=O |  |  |  | IC50 ([6]; read-out: IC50): 0.502 µM; Activity [4]: Active
CC(C)C[C@@H](N)C(=O)NCC(=O)N[C@H](C)C(=O)N[C@H](CO)C(=O)N[C@H](Cc1c[nH]c2ccccc12)C(=O)N[C@H](Cc1cnc[nH]1)C(=O)N[C@H](CCCNC(=N)N)C(=O)N1CCC[C@@H]1C(=O)N[C@H](CC(=O)O)C(=O)N[C@H](CCCCN)C(=O)NCCOCCOCCOCCC(=O)N[C@@H](CCCCNC(=O)CCOCCOCCOCCOCCOCCNC(=O)[C@H](CO)NC(=O)[C@H](CC(C)C)NC(=O)[C@H](CO)NC(=O)[C@@H](NC(=O)[C@@H]1CCCN1C(=O)[C@@H](N)CCCCN)C(C)C)C(N)=O |  |  |  | Activity [4]: inactive
CC(C)C[C@@H](N)C(=O)NCC(=O)N[C@H](C)C(=O)N[C@H](CO)C(=O)N[C@H](Cc1c[nH]c2ccccc12)C(=O)N[C@H](Cc1cnc[nH]1)C(=O)N[C@H](CCCNC(=N)N)C(=O)N1CCC[C@@H]1C(=O)N[C@H](CC(=O)O)C(=O)N[C@H](CCCCN)C(=O)NCCOCCOCCOCCOCCOCCOCCOCCC(=O)NCCCC[C@H](NC(=O)CCOCCOCCOCCOCCOCCOCCOCCNC(=O)[C@@H](CCCCN)NC(=O)[C@@H](CC(=O)O)NC(=O)[C@H]1CCCN1C(=O)[C@@H](CCCNC(=N)N)NC(=O)[C@@H](Cc1cnc[nH]1)NC(=O)[C@@H](Cc1c[nH]c2ccccc12)NC(=O)[C@@H](CO)NC(=O)[C@@H](C)NC(=O)CNC(=O)[C@H](N)CC(C)C)C(N)=O | 48% | Active | Non-Toxic | 
CC(C)C[C@@H](N)C(=O)NCC(=O)N[C@H](C)C(=O)N[C@H](CO)C(=O)N[C@H](Cc1c[nH]c2ccccc12)C(=O)N[C@H](Cc1cnc[nH]1)C(=O)N[C@H](CCCNC(=N)N)C(=O)N1CCC[C@@H]1C(=O)N[C@H](C)C(=O)N[C@H](CCCCN)C(=O)NCCOCCOCCOCCC(=O)NCCCC[C@H](NC(=O)CCOCCOCCOCCNC(=O)[C@@H](CCCCN)NC(=O)[C@@H](C)NC(=O)[C@H]1CCCN1C(=O)[C@@H](CCCNC(=N)N)NC(=O)[C@@H](Cc1cnc[nH]1)NC(=O)[C@@H](Cc1c[nH]c2ccccc12)NC(=O)[C@@H](CO)NC(=O)[C@@H](C)NC(=O)CNC(=O)[C@H](N)CC(C)C)C(N)=O | 21% | Active | Non-Toxic | 
CC(C)C[C@@H](N)C(=O)NCC(=O)N[C@H](C)C(=O)N[C@H](CO)C(=O)N[C@H](Cc1c[nH]c2ccccc12)C(=O)N[C@H](Cc1cnc[nH]1)C(=O)N[C@H](CCCNC(=N)N)C(=O)N[C@H](C)C(=O)N[C@H](CC(=O)O)C(=O)N[C@H](CCCCN)C(=O)NCCOCCOCCOCCC(=O)NCCCC[C@H](NC(=O)CCOCCOCCOCCNC(=O)[C@@H](CCCCN)NC(=O)[C@@H](CC(=O)O)NC(=O)[C@@H](C)NC(=O)[C@@H](CCCNC(=N)N)NC(=O)[C@@H](Cc1cnc[nH]1)NC(=O)[C@@H](Cc1c[nH]c2ccccc12)NC(=O)[C@@H](CO)NC(=O)[C@@H](C)NC(=O)CNC(=O)[C@H](N)CC(C)C)C(N)=O | 23% | Active | Non-Toxic | 
CC(C)C[C@@H](N)C(=O)NCC(=O)N[C@H](C)C(=O)N[C@H](CO)C(=O)N[C@H](Cc1c[nH]c2ccccc12)C(=O)N[C@H](Cc1cnc[nH]1)C(=O)N[C@H](CCCNC(=N)N)C(=O)N1CCC[C@@H]1C(=O)N[C@H](CC(=O)O)C(=O)N[C@H](CCCCN)C(=O)NC(=O)[C@@H](CCCCN)NC(=O)[C@@H](CC(=O)O)NC(=O)[C@H]1CCCN1C(=O)[C@@H](CCCNC(=N)N)NC(=O)[C@@H](Cc1cnc[nH]1)NC(=O)[C@@H](Cc1c[nH]c2ccccc12)NC(=O)[C@@H](CO)NC(=O)[C@@H](C)NC(=O)CNC(=O)[C@H](N)CC(C)C |  |  |  | IC50 ([6]; read-out: IC50): 0.462 µM
CC(C)C[C@@H](N)C(=O)NCC(=O)N[C@H](C)C(=O)N[C@H](CO)C(=O)N[C@H](Cc1c[nH]c2ccccc12)C(=O)N[C@H](Cc1cnc[nH]1)C(=O)N[C@H](CCCNC(=N)N)C(=O)N1CCC[C@@H]1C(=O)N[C@H](CC(=O)O)C(=O)N[C@H](CCCCN)C(=O)NCCOCCOCCOCCC(=O)N[C@@H](CCCCNC(=O)CCOCCOCCOCCNC(=O)[C@H](CC(C)C)NC(=O)[C@H](CO)NC(=O)[C@@H](NC(=O)[C@@H]1CCCN1C(=O)[C@@H](N)CCCCN)C(C)C)C(N)=O |  |  |  | Activity [4]: inactive
CC(C)C[C@@H](N)C(=O)NCC(=O)N[C@H](C)C(=O)N[C@H](CO)C(=O)N[C@H](Cc1c[nH]c2ccccc12)C(=O)N[C@H](Cc1cnc[nH]1)C(=O)N[C@H](CCCNC(=N)N)C(=O)N1CCC[C@@H]1C(=O)NCCOCCOCCOCCC(=O)NCCCC[C@H](NC(=O)CCOCCOCCOCCNC(=O)[C@H]1CCCN1C(=O)[C@@H](CCCNC(=N)N)NC(=O)[C@@H](Cc1cnc[nH]1)NC(=O)[C@@H](Cc1c[nH]c2ccccc12)NC(=O)[C@@H](CO)NC(=O)[C@@H](C)NC(=O)CNC(=O)[C@H](N)CC(C)C)C(N)=O | 28% | Active | Non-Toxic | 
CC(C)C[C@@H](N)C(=O)NCC(=O)N[C@H](C)C(=O)N[C@H](CO)C(=O)N[C@H](Cc1c[nH]c2ccccc12)C(=O)N[C@H](Cc1cnc[nH]1)C(=O)N[C@H](CCCNC(=N)N)C(=O)N1CCC[C@@H]1C(=O)N[C@H](CC(=O)O)C(=O)N[C@H](CCCCN)C(=O)O (H-[dL]G[dA][dS][dW][dH][dR][dP][dD][dK]-OH) |  |  |  | IC50 ([6]; read-out: IC50): 2 µM
H-KPVSLSYR-OH |  |  |  | IC50 ([6]; cho): Not Active
CC(C)C[C@@H](N)C(=O)NCC(=O)N[C@H](C)C(=O)N[C@H](CO)C(=O)N[C@H](Cc1c[nH]c2ccccc12)C(=O)N[C@H](Cc1cnc[nH]1)C(=O)N[C@H](CCCNC(=N)N)C(=O)N1CCC[C@@H]1C(=O)NCCOCCOCCOCCOCCOCCC(=O)NCCCC[C@H](NC(=O)CCOCCOCCOCCOCCOCCNC(=O)[C@H]1CCCN1C(=O)[C@@H](CCCNC(=N)N)NC(=O)[C@@H](Cc1cnc[nH]1)NC(=O)[C@@H](Cc1c[nH]c2ccccc12)NC(=O)[C@@H](CO)NC(=O)[C@@H](C)NC(=O)CNC(=O)[C@H](N)CC(C)C)C(N)=O | 34% |  | Non-Toxic | 
